# Test results reported in ChEMBL document CHEMBL4513216, “Probing the Open Global Health Chemical Diversity Library for Multistage-Active Starting Points for Next-Generation Antimalarials” (ACS Infect Dis, 2020).
# Test: Toxicity liver stage against HepG2, at 10uM
# Format: cell-based
# Design: test concentration 10 uM, cell line HepG2-A16-CD81EGFP
# Details: human, HepG2-A16-CD81EGFP cells; read-out: INHIBITION
# Method in brief: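 Uninfected HepG2-A16-CD81EGFP cells, 3 × 10^3 per well, 1536-well, plated on prespotted compound at 10 μM final, parasite-free screening media added to match infected plates; puromycin 10 μM positive, DMSO 0.5% negative; run in parallel with 48 h PbLuc assay at 37 °C, 5% CO2; viability by CellTiter-Glo luminescence, normalized to controls.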
structure (smiles),measurement,value
CC[C@H]1CN2CC[C@H]1C[C@@H]2CNCc1ccc(OC(F)(F)F)cc1,cytotoxicity at 10 µM,-0.785%
O=c1ccc(-n2cccn2)nn1CCNS(=O)(=O)c1ccc(F)c(Cl)c1,cytotoxicity at 10 µM,1.48%
COC(=O)CCC(=O)N1CCC2(CN(Cc3ccccc3)C2)C1,cytotoxicity at 10 µM,12.3%
CC(C)(C)n1ncc2c1NC(=O)CC2c1ccccc1 (centres undefined),cytotoxicity at 10 µM,19.2%
O=C([C@H]1C[C@H]2OCC[C@H]2N(Cc2ccncc2)C1)N1CCCCO1,cytotoxicity at 10 µM,-9.01%
Cc1nc(C(=O)N2CCCC(c3ccc4sc(N)nc4n3)C2)co1 (centres undefined),cytotoxicity at 10 µM,-11.9%
CNc1cc(C2CCCN2Cc2ccccc2OCC(=O)O)ccn1 (centres undefined),cytotoxicity at 10 µM,-0.645%
O=C(Nc1ccc(-c2ccccc2)cn1)C1CCCN1C(=O)C1CC1 (centres undefined),cytotoxicity at 10 µM,-1.6%
CN1CCOC(CNCc2nc(-c3ccco3)no2)C1 (centres undefined),cytotoxicity at 10 µM,3.54%
CC(NCCCn1cccn1)c1ccc(N2CCCS2(=O)=O)cc1 (centres undefined),cytotoxicity at 10 µM,-0.828%
COc1ccccc1CC1CCCN(C(=O)c2cc[nH]n2)C1 (centres undefined),cytotoxicity at 10 µM,6.11%
CC(C)c1ccccc1OCCNC(=O)N1CCC(CC(N)=O)CC1,cytotoxicity at 10 µM,3.2%
O=C1CN(C(=O)c2cc(Cl)ccc2F)c2ccccc2N1,cytotoxicity at 10 µM,79.6%
Cc1nn(C)c2ncc(S(=O)(=O)N3CCN4CCCC4C3)cc12 (centres undefined),cytotoxicity at 10 µM,2.6%
COCC(=O)N1CCN(Cc2nnc(C(C)(C)C)o2)CC1,cytotoxicity at 10 µM,7.66%
O=C(N1CCOCC1)N1CCN(c2ccnc3ccsc23)CC1,cytotoxicity at 10 µM,-4.48%
CCC(C)NC(=O)c1ccc(NC(=O)CCCn2cncn2)c(C)c1 (centres undefined),cytotoxicity at 10 µM,-10.7%
O=C(c1cc[nH]n1)N(Cc1cccc(O)c1)CC1CC1,cytotoxicity at 10 µM,8.27%
CN1CC(NC(=O)CCOc2cccc(Cl)c2)CC1=O (centres undefined),cytotoxicity at 10 µM,-5.4%
Cc1csc(C2CCCN(C(=O)c3ccc(=O)n(C)n3)C2)n1 (centres undefined),cytotoxicity at 10 µM,6.76%
CC(C)CN1Cc2c(C(=O)N(C)C)ncn2-c2ccccc2S1(=O)=O,cytotoxicity at 10 µM,3.63%
COc1nc2c(cc1C(=O)N(C)Cc1n[nH]c3c1CCCC3)CCC2,cytotoxicity at 10 µM,-1.89%
Cc1ccc(-c2cnnc(N3CCCC3c3nonc3C)n2)o1 (centres undefined),cytotoxicity at 10 µM,5.46%
Cn1ccnc1-c1cn(Cc2cn3c(n2)SCC3)nn1,cytotoxicity at 10 µM,-0.773%
O=C(O)[C@@H]1CN(C(=O)CN2Cc3ccccc3C2)C[C@H]1c1ccncc1,cytotoxicity at 10 µM,4.85%
Cc1nc(C(C)NC(=O)c2cn(CCC3CCCCC3)nn2)n[nH]1 (centres undefined),cytotoxicity at 10 µM,9.21%
O=C(N[C@@H]1CCN(c2nccc3ccccc23)C[C@H]1O)c1cnccn1,cytotoxicity at 10 µM,-6.71%
CCCc1cc(N2CCC(Cc3cccc(C(N)=O)c3)C2)nc(C)n1 (centres undefined),cytotoxicity at 10 µM,-1.62%
CC(C)n1cc(C(=O)NCC(CO)Cc2cccs2)cn1 (centres undefined),cytotoxicity at 10 µM,7.64%
CC(C)N1CCCC2(CCN(C(=O)CCCn3cccn3)C2)C1=O (centres undefined),cytotoxicity at 10 µM,0.264%
CNS(=O)(=O)c1cccc(C(=O)N(C)Cc2ccsc2)c1,cytotoxicity at 10 µM,4.04%
N#Cc1ccc(OCC(O)CN2CCC(Cn3cccn3)CC2)cc1 (centres undefined),cytotoxicity at 10 µM,-0.775%
CN(Cc1ccsc1)C(=O)CN1CCOC(Cn2cncn2)C1 (centres undefined),cytotoxicity at 10 µM,-1.14%
O=C(NCc1nnc2n1CCCC2)N1CCc2sccc2C1,cytotoxicity at 10 µM,-9.78%
CC(CC(=O)NS(=O)(=O)c1ccc2c(c1)OCCO2)c1ccc(F)cc1 (centres undefined),cytotoxicity at 10 µM,-31.6%
Cc1cc(C[C@@H]2CCC[C@H]2NCc2c[nH]nc2-c2ccccc2)on1,cytotoxicity at 10 µM,-14%
O=C(C1CC1)N1CCN(Cc2ccncc2)c2ncccc2C1,cytotoxicity at 10 µM,-3.88%
CN(C)CCN1C(=O)CCCC12CCCN(C(=O)c1ccncc1)C2 (centres undefined),cytotoxicity at 10 µM,-1.31%
Cc1nc(CN2C[C@@H]3CN(c4ncc(F)cn4)C[C@@H]3C2=O)cs1,cytotoxicity at 10 µM,-0.673%
CCS(=O)(=O)N1CCC2(CC1)COC(COc1cccnc1)C2 (centres undefined),cytotoxicity at 10 µM,10.6%
COCC1CN(S(=O)(=O)N(C)C)Cc2ncn(CC3CC3)c21 (centres undefined),cytotoxicity at 10 µM,8.77%
CN(C)C[C@H]1OC[C@@H]2CN(C(=O)NCc3cccnc3)CC[C@@H]21,cytotoxicity at 10 µM,3.86%
CCS(=O)(=O)N1CC[C@@H]2[C@H](CC1)N(Cc1cccnc1)CCS2(=O)=O,cytotoxicity at 10 µM,-3.12%
NCC1[C@H]2CN(Cc3ccccc3)C[C@@H]12 (some centres undefined),cytotoxicity at 10 µM,4.78%
